Data published in ChEMBL document CHEMBL1123312, “In the search for new anticancer drugs. 17. Linear and cyclic polyether analogues of N,N:N',N':N'',N''-tri-1,2-ethanediylphosphoric triamide and N,N:N',N':N'',N''-tri-1,2-ethanediylphosphorothioic triamide” (J Med Chem, 1986).
Where “and” joins values, the source holds several entries; their conditions need not be identical. Equal values may be shown once.

Columns and labels:
[1] = partition coefficient with the use of 1-octanol / water solvent system; type: physicochemical
Procedure, shortened: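 4 mL of 10 mM aqueous compound was stirred vigorously with 2 mL 1-octanol for 5 min at 25 °C. The aqueous layer was analysed by ³¹P NMR, and signal intensity (peak height × width at half-height) gave concentrations in each phase. P = [octanol]/[water].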

Mus musculus [2] = experiment: Percentage increase in life span when the compound was administered intraperitoneally at dose of 20 mg/Kg in P388 leukemia in CDF1 mice was determined; type: functional; conditions: P388, ip
Procedure, shortened: (§1)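 CD2F1 male mice, 19–22 g, in groups of six, inoculated ip with 10⁶ P388 cells on day 0. Dosed ip once daily for 9 days from day 1, in saline, or for linear polyethers in aqueous 2% Tween 80. Deaths and survivors were recorded to 30 days, some to 60. T/C is mean survival, treated vs tumour-bearing control. %ILS = [(T−C)/C]×100. Average day-5 weight change was taken as toxicity.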

Mus musculus [3] = experiment: Percentage increase in life span when the compound was administered intraperitoneally at dose of 60 mg/Kg in P388 leukemia in CDF1 mice was determined; type: functional; conditions: P388, ip; procedure, shortened: as §1
Mus musculus [4] = experiment: Anticancer activity against P388 leukemia in CD2F1 male mice by 60 mg/kg/day.; type: functional; procedure, shortened: as §1
Mus musculus [5] = experiment: Anticancer activity against P388 leukemia in CD2F1 male mice expressed as Average % weight change on day 5 as a measure of toxicity was reported at a dose of 60 mg/kg/day.; type: functional; procedure, shortened: as §1
Mus musculus [6] = experiment: Compound was evaluated for the anticancer activity against P388 leukemia in CD2F1 male mice at a dose of 60 mg/kg/after 30 days; 0/6; type: functional; procedure, shortened: as §1
Mus musculus [7] = experiment: Compound was evaluated for the anticancer activity against P388 leukemia in CD2F1 male mice at a dose of 20 mg/kg/after 30 days; 0/6; type: functional
Mus musculus [8] = experiment: Anticancer activity against P388 leukemia in CD2F1 male mice expressed as Average % weight change on day 5 as a measure of toxicity was reported at a dose of 20 mg/kg/day.; type: functional; procedure, shortened: as §1
Mus musculus [9] = experiment: Percentage increase in life span when the compound was administered intraperitoneally at dose of 10 mg/Kg in P388 leukemia in CDF1 mice was determined; type: functional; conditions: P388, ip; procedure, shortened: as §1
Mus musculus [10] = experiment: Percentage increase in life span when the compound was administered intraperitoneally at dose of 125 mg/Kg in P388 leukemia in CDF1 mice was determined; type: functional; conditions: P388, ip; procedure, shortened: as §1
Mus musculus [11] = experiment: Percentage increase in life span when the compound was administered intraperitoneally at dose of 30 mg/Kg in P388 leukemia in CDF1 mice was determined; type: functional; conditions: P388, ip; procedure, shortened: as §1
Mus musculus [12] = experiment: Percentage increase in life span when the compound was administered intraperitoneally at dose of 40 mg/Kg in P388 leukemia in CDF1 mice was determined; type: functional; conditions: P388, ip; procedure, shortened: as §1
Mus musculus [13] = experiment: Percentage increase in life span when the compound was administered intraperitoneally at dose of 5 mg/Kg in P388 leukemia in CDF1 mice was determined; type: functional; conditions: P388, ip; procedure, shortened: as §1
Mus musculus [14] = experiment: Percentage increase in life span when the compound was administered intraperitoneally at dose of 90 mg/Kg in P388 leukemia in CDF1 mice was determined; type: functional; conditions: P388, ip; procedure, shortened: as §1
Mus musculus [15] = experiment: Compound was evaluated for the anticancer activity against P388 leukemia in CD2F1 male mice at a dose of 10 mg/kg/day.; type: functional; procedure, shortened: as §1
Mus musculus [16] = experiment: Anticancer activity against P388 leukemia in CD2F1 male mice by 20 mg/kg/day.; type: functional; procedure, shortened: as §1
Mus musculus [17] = experiment: Compound was evaluated for the anticancer activity against P388 leukemia in CD2F1 male mice at a dose of 30 mg/kg/day.; type: functional; procedure, shortened: as §1
Mus musculus [18] = experiment: Compound was evaluated for the anticancer activity against P388 leukemia in CD2F1 male mice at a dose of 40 mg/kg/day.; type: functional; conditions: at 40 mg/kg/day
Mus musculus [19] = experiment: Compound was evaluated for the anticancer activity against P388 leukemia in CD2F1 male mice at a dose of 90 mg/kg/day.; type: functional; procedure, shortened: as §1
Mus musculus [20] = experiment: Compound was evaluated for the anticancer activity against P388 leukemia in CD2F1 male mice at a dose of 90 mg/kg/after 60 days; 5/6; type: functional; procedure, shortened: as §1
Mus musculus [21] = experiment: Compound was evaluated for the anticancer activity against P388 leukemia in CD2F1 male mice at a dose of 30 mg/kg/after 30 days; 0/6; type: functional; procedure, shortened: as §1
Mus musculus [22] = experiment: Compound was evaluated for the anticancer activity against P388 leukemia in CD2F1 male mice at a dose of 40 mg/kg/after 30 days; 0/6; type: functional
Mus musculus [23] = experiment: Compound was evaluated for the anticancer activity against P388 leukemia in CD2F1 male mice at a dose of 60 mg/kg/after 30 days; 3/6; type: functional; procedure, shortened: as §1
Mus musculus [24] = experiment: Compound was evaluated for the anticancer activity against P388 leukemia in CD2F1 male mice at a dose of 60 mg/kg/after 60 days; 1/6; type: functional; procedure, shortened: as §1
Mus musculus [25] = experiment: Compound was evaluated for the anticancer activity against P388 leukemia in CD2F1 male mice at a dose of 90 mg/kg/after 30 days; 6/6; type: functional; procedure, shortened: as §1
Mus musculus [26] = experiment: Anticancer activity against P388 leukemia in CD2F1 male mice expressed as Average % weight change on day 5 as a measure of toxicity was reported at a dose of 30 mg/kg/day.; type: functional; procedure, shortened: as §1
Mus musculus [27] = experiment: Anticancer activity against P388 leukemia in CD2F1 male mice expressed as Average % weight change on day 5 as a measure of toxicity was reported at a dose of 40 mg/kg/day.; type: functional; procedure, shortened: as §1
Mus musculus [28] = experiment: Anticancer activity against P388 leukemia in CD2F1 male mice expressed as Average % weight change on day 5 as a measure of toxicity was reported at a dose of 90 mg/kg/day.; type: functional; procedure, shortened: as §1
Mus musculus [29] = experiment: Compound was evaluated for the anticancer activity against P388 leukemia in CD2F1 male mice at a dose of 10 mg/kg/after 30 days; 0/6; type: functional; procedure, shortened: as §1
Mus musculus [30] = experiment: Compound was evaluated for the anticancer activity against P388 leukemia in CD2F1 male mice at a dose of 125 mg/kg/after 30 days; 0/6; type: functional; procedure, shortened: as §1
Mus musculus [31] = experiment: Anticancer activity against P388 leukemia in CD2F1 male mice expressed as Average % weight change on day 5 as a measure of toxicity was reported at a dose of 10 mg/kg/day.; type: functional; procedure, shortened: as §1
Mus musculus [32] = experiment: Anticancer activity against P388 leukemia in CD2F1 male mice expressed as Average % weight change on day 5 as a measure of toxicity was reported at a dose of 125 mg/kg/day.; type: functional; procedure, shortened: as §1
Mus musculus [33] = experiment: Anticancer activity against P388 leukemia in CD2F1 male mice expressed as Average % weight change on day 5 as a measure of toxicity was reported at a dose of 5 mg/kg/day.; type: functional; procedure, shortened: as §1
Mus musculus [34] = experiment: Compound was evaluated for the anticancer activity against P388 leukemia in CD2F1 male mice at a dose of 6 mg/kg/after 30 days; 0/6
Mus musculus [35] = experiment: Percentage increase in life span when the compound was administered intraperitoneally at dose of 200 mg/Kg in P388 leukemia in CDF1 mice was determined; type: functional; conditions: P388, ip
Procedure, shortened: (§2)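 Positive-control arm of the NCI P388 protocol in CD2F1 male mice, groups of six, inoculated ip with 10⁶ cells on day 0. A single 200 mg/kg per day dose was given on day 1. Survival was followed to 30 days, with T/C and %ILS from mean survival times and day-5 average weight change as toxicity.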

Mus musculus [36] = experiment: Compound was evaluated for the anticancer activity against P388 leukemia in CD2F1 male mice at a dose of 200 mg/kg/day.; type: functional; procedure, shortened: as §2
Mus musculus [37] = experiment: Anticancer activity against P388 leukemia in CD2F1 male mice. Number of survivors vs number of treated animals after 30 days were reported at a dose of 200 mg/kg/day; 0/6; type: functional; procedure, shortened: as §2
Mus musculus [38] = experiment: Anticancer activity against P388 leukemia in CD2F1 male mice expressed as Average % weight change on day 5 as a measure of toxicity was reported at a dose of 200 mg/kg/day.; type: functional; procedure, shortened: as §2
Mus musculus [39] = experiment: Percentage increase in life span when the compound was administered intraperitoneally at dose of 6 mg/Kg in P388 leukemia in CDF1 mice was determined; type: functional; conditions: P388, ip; procedure, shortened: as §1
Mus musculus [40] = experiment: Compound was evaluated for the anticancer activity against P388 leukemia in CD2F1 male mice at a dose of 6 mg/kg/day.; type: functional; conditions: at 6 mg/kg/day
Mus musculus [41] = experiment: Compound was evaluated for the anticancer activity against P388 leukemia in CD2F1 male mice at a dose of 60 mg/kg/after 60 days; 0/6; type: functional; procedure, shortened: as §1
Mus musculus [42] = experiment: Anticancer activity against P388 leukemia in CD2F1 male mice expressed as Average % weight change on day 5 as a measure of toxicity was reported at a dose of 6 mg/kg/day.; type: functional; procedure, shortened: as §1
Mus musculus [43] = experiment: Compound was evaluated for the anticancer activity against P388 leukemia in CD2F1 male mice at a dose of 5 mg/kg/after 30 days; 1/6; type: functional

S=P(N1CCOCCOCCOCCOCC1)(N1CC1)N1CC1
Partition coefficient [1]: 2.6
ILS at 20 mg/kg (Mus musculus [2]): 24%
ILS at 60 mg/kg (Mus musculus [3]): 80%
T/C (Mus musculus [4]): 180% and 80%
Weight change (Mus musculus [5]): -6.4%
Survivors (Mus musculus [6]): 0
Survivors (Mus musculus [7]): 0
Weight change (Mus musculus [8]): 7.9%

C1COCCOCCOCCOCCN1
ILS at 20 mg/kg (Mus musculus [2]): 2%
ILS at 60 mg/kg (Mus musculus [3]): 0%
Weight change (Mus musculus [5]): 7.9%
Survivors (Mus musculus [6]): 0
Survivors (Mus musculus [7]): 0
Weight change (Mus musculus [8]): 8.3%

O=P(N1CCOCCOCCOCCOCC1)(N1CC1)N1CC1
Partition coefficient [1]: 1.32
ILS at 10 mg/kg (Mus musculus [9]): 66%
ILS at 125 mg/kg (Mus musculus [10]): -13%
ILS at 20 mg/kg (Mus musculus [2]): 99%
ILS at 30 mg/kg (Mus musculus [11]): 122%
ILS at 40 mg/kg (Mus musculus [12]): 137%
ILS at 5 mg/kg (Mus musculus [13]): 41%
ILS at 60 mg/kg (Mus musculus [3]): 229%
ILS at 90 mg/kg (Mus musculus [14]): 287%
T/C (Mus musculus [15]): 166% and 66%
T/C (Mus musculus [16]): 199% and 99%
T/C (Mus musculus [17]): 222% and 122%
T/C (Mus musculus [18]): 237% and 137%
T/C (Mus musculus [4]): 329% and 229%
T/C (Mus musculus [19]): 387% and 287%
Survivors (Mus musculus [20]): 5
Survivors (Mus musculus [21]): 0
Survivors (Mus musculus [22]): 0
Survivors (Mus musculus [23]): 3
Survivors (Mus musculus [24]): 1
Survivors (Mus musculus [25]): 6
Weight change (Mus musculus [26]): 0%
Weight change (Mus musculus [27]): -6.8%
Weight change (Mus musculus [5]): -4.4%
Weight change (Mus musculus [28]): -1.8%
Survivors (Mus musculus [29]): 0
Survivors (Mus musculus [30]): 0
Survivors (Mus musculus [7]): 0
Weight change (Mus musculus [31]): 6.2%
Weight change (Mus musculus [32]): -9%
Weight change (Mus musculus [8]): -2%
Weight change (Mus musculus [33]): 3.3%
Survivors (Mus musculus [34]): 0

O=c1[nH]cc(F)c(=O)[nH]1 [FLUOROURACIL]
ILS at 200 mg/kg (Mus musculus [35]): 79%
T/C (Mus musculus [36]): 179% and 79%
Survivors (Mus musculus [37]): 0
Weight change (Mus musculus [38]): -4%

O=P(N1CC1)(N1CC1)N1CC1 [TEPA]
ILS at 6 mg/kg (Mus musculus [39]): 136%
T/C (Mus musculus [40]): 236% and 136%
Survivors (Mus musculus [41]): 0
Weight change (Mus musculus [42]): -4%
Survivors (Mus musculus [43]): 1

S=P(N1CC1)(N1CC1)N1CC1 [THIOTEPA]
Partition coefficient [1]: 2.54
ILS at 6 mg/kg (Mus musculus [39]): 141%
T/C (Mus musculus [40]): 241% and 141%
Survivors (Mus musculus [34]): 0
